# Experimental data from ChEMBL document CHEMBL1151764, “Search for inhibitors of bacterial and human protein kinases among derivatives of diazepines[1,4] annelated with maleimide and indole cycles” (J Med Chem, 2008).
# Experiments:
# [1] = target: T1, NUAK family SNF1-like kinase 1 (Homo sapiens, UniProt O60285); assay: Inhibition of human ARK5
# T1 sequence (O60285 whole entry): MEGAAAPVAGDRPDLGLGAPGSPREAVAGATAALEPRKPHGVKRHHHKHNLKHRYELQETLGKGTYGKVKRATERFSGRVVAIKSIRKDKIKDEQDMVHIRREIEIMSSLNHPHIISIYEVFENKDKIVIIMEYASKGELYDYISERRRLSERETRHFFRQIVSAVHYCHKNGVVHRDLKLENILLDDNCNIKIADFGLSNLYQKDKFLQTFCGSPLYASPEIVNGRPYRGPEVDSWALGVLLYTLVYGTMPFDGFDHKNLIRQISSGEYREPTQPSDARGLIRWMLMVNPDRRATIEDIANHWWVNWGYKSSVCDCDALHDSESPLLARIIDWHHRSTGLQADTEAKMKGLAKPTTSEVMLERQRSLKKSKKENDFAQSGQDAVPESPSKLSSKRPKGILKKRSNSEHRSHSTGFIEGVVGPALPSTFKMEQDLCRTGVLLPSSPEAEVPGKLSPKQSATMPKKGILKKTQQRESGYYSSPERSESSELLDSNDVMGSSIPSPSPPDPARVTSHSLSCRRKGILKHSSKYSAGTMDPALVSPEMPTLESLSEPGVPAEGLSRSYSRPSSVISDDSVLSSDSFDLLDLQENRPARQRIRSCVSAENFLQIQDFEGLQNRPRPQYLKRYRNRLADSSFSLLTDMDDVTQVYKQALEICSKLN
# [2] = target: Serine/threonine-protein kinase B-raf (Homo sapiens, UniProt P15056, V600E); assay: Inhibition of human B-RAF-V600E mutant
# Serine/threonine-protein kinase B-raf, sequence (P15056 2-766 V600E limits assumed): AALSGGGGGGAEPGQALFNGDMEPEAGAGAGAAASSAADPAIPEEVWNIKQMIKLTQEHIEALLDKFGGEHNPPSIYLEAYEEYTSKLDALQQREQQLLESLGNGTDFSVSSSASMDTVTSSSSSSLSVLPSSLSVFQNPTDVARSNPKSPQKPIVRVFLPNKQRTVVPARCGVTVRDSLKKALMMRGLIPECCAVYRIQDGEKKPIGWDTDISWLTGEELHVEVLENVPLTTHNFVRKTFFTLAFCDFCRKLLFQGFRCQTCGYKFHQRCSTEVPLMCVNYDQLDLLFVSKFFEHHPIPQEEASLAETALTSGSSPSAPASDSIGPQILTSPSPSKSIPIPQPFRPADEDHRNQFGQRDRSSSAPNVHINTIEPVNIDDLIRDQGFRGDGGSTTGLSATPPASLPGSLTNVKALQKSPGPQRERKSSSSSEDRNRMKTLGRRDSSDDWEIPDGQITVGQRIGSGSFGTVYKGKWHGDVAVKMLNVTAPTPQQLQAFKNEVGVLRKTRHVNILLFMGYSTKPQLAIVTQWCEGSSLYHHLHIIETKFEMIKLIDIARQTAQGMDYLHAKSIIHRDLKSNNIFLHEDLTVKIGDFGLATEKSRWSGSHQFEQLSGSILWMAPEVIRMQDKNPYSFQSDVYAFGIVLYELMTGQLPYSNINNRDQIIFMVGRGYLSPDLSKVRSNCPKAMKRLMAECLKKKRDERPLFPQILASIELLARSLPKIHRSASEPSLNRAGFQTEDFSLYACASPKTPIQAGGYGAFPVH
# [3] = target: T2, Cyclin-dependent kinase 2 (Homo sapiens, UniProt P24941); assay: Inhibition of human CDK2/CycA
# [4] = target: Cyclin-dependent kinase 4/cyclin D1 (Homo sapiens, UniProt P11802); assay: Inhibition of human CDK4/CycD1; format: protein-complex assay
# Cyclin-dependent kinase 4/cyclin D1, sequence (P11802 whole entry): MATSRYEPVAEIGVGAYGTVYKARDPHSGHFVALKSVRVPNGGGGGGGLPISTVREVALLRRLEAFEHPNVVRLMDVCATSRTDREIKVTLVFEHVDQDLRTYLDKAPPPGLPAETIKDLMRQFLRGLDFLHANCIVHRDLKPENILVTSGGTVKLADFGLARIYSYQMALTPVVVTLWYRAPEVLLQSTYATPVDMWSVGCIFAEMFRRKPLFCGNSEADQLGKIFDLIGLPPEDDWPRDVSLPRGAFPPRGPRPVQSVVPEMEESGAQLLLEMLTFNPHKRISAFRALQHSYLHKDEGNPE
# Cyclin-dependent kinase 4/cyclin D1, sequence (P24385 whole entry, further chain): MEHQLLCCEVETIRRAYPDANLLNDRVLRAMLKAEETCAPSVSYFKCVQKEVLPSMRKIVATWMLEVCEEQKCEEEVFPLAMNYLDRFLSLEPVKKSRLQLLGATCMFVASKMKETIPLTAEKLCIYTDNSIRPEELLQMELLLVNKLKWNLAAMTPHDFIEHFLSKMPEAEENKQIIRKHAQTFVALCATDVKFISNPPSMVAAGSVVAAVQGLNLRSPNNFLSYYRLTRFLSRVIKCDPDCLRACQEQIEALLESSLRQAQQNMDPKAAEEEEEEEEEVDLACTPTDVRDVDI
# [5] = target: Insulin receptor (Homo sapiens, UniProt P06213); assay: Inhibition of human INSR
# Insulin receptor, sequence (P06213 28-758 limits assumed): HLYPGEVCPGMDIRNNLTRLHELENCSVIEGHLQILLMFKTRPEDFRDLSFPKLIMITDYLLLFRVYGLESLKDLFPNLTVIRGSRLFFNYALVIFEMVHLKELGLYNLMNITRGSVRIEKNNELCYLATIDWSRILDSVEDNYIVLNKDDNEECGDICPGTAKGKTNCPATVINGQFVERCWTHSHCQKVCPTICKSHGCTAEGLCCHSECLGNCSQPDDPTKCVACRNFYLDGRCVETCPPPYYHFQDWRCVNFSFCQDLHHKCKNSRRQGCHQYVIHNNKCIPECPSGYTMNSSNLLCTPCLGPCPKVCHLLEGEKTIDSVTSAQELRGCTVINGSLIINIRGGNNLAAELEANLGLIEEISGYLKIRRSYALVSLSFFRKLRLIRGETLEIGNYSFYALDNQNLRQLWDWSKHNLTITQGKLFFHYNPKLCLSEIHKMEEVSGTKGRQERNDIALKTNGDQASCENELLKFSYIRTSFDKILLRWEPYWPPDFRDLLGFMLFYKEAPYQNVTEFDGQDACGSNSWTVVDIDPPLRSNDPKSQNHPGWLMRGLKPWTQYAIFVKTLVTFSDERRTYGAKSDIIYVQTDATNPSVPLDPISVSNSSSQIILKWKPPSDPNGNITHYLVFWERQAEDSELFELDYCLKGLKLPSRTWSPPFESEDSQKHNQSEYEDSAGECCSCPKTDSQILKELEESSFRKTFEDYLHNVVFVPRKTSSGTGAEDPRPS
# Insulin receptor, sequence (P06213 763-1382 limits assumed): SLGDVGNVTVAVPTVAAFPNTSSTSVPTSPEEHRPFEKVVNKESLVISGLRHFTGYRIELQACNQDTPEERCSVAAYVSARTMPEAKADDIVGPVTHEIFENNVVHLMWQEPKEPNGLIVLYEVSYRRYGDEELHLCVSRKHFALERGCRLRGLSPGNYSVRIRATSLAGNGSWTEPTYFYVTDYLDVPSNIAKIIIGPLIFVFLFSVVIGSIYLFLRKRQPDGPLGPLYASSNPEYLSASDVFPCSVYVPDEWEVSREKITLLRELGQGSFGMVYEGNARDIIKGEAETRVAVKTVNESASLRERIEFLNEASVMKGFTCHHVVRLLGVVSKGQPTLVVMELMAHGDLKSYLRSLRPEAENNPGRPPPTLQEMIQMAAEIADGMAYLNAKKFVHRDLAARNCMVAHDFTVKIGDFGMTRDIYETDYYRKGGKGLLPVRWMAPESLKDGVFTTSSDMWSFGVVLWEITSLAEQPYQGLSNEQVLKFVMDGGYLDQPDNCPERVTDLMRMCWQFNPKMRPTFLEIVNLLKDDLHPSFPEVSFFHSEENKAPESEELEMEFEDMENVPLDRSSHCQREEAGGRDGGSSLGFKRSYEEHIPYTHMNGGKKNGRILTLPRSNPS
# [6] = target: Hepatocyte growth factor receptor (Homo sapiens, UniProt P08581); assay: Inhibition of human MET
# Hepatocyte growth factor receptor, sequence (P08581 whole entry): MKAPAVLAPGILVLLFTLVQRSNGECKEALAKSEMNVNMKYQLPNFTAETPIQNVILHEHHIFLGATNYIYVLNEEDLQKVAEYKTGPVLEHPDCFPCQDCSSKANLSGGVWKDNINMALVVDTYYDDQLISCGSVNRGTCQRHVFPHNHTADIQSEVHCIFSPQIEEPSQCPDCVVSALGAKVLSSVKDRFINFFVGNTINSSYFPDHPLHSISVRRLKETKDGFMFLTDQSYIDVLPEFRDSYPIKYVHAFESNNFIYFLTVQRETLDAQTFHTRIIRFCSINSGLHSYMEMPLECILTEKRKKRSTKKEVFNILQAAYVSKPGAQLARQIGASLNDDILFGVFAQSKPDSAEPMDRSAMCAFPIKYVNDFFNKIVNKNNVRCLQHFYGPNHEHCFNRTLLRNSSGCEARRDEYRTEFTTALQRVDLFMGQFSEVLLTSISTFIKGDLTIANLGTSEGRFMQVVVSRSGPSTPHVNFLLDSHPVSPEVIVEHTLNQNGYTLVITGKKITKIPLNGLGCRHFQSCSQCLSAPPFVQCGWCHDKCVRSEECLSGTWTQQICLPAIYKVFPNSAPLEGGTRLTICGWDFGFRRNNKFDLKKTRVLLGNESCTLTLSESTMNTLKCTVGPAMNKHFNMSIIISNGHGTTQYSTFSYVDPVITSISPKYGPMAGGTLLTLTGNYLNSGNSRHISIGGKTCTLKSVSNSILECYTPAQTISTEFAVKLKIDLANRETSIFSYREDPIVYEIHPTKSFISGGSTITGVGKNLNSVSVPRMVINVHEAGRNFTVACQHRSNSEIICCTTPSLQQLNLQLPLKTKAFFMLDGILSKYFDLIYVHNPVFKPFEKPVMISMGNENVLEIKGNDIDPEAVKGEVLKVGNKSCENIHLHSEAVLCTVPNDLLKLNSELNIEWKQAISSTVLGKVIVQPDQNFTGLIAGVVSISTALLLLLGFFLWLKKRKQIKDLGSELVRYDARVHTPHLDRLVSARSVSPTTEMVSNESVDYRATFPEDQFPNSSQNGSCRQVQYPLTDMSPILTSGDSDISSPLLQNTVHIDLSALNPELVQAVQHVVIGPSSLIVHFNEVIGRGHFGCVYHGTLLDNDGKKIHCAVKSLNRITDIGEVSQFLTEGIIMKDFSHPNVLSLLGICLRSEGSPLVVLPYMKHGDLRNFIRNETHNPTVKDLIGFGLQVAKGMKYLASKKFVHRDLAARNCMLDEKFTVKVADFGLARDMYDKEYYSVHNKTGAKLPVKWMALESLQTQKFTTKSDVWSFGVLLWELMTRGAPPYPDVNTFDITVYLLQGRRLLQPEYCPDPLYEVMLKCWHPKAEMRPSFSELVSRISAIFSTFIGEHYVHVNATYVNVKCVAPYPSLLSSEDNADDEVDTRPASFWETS
# [7] = target: Platelet-derived growth factor receptor beta (Homo sapiens, UniProt P09619); assay: Inhibition of human PDGFRbeta
# [8] = target: Epidermal growth factor receptor (Homo sapiens, UniProt P00533); assay: Inhibition of human EGFR
# [9] = target: T3, Ephrin type-B receptor 4 (Homo sapiens, UniProt P54760); assay: Inhibition of human EPHB4
# T3 sequence (P54760 whole entry): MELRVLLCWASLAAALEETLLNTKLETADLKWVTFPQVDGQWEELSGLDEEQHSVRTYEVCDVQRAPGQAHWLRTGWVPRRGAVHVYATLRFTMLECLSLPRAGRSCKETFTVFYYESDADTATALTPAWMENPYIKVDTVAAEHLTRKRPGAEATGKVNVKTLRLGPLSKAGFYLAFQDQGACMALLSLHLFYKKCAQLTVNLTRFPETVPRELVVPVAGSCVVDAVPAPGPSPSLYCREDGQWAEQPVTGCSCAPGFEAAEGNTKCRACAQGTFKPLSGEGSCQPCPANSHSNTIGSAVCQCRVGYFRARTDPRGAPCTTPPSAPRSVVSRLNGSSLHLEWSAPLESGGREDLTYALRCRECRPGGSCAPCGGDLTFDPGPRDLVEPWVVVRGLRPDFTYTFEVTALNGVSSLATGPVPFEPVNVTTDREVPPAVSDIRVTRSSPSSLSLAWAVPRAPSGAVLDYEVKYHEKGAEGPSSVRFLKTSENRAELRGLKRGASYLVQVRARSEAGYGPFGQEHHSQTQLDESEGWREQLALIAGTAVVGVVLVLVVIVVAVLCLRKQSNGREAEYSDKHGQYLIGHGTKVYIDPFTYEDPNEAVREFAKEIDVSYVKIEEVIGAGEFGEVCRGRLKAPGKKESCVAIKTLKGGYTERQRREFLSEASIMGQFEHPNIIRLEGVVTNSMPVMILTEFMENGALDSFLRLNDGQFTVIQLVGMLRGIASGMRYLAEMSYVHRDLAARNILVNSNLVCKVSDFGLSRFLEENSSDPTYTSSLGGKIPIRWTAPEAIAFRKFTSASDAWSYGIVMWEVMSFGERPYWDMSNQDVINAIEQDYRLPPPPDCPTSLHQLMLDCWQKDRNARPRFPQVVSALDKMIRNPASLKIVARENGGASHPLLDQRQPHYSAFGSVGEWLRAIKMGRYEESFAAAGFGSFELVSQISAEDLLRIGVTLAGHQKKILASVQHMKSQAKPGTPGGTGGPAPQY
# [10] = system: Streptomyces coelicolor; assay: Inhibition of Ca(2+))/phosphatidylserine/diacylglycerol-dependent aph8 phosphorylation in Streptomyces coelicolor cell lysate assessed as [32Pi] incorporation into aph8 at 500 nM by microplate scintillation counter relative to control; design: scale not given: the % may be the effect or the level left
# Method in brief: (§1)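 Radiometric in vitro assay of actinobacterial protein kinases. Kinases incubated under standard conditions with [γ-³²P]ATP and aphVIII as substrate, with or without modulators or inhibitors. Read-out was incorporation of the γ-phosphoryl residue into aphVIII.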
# [11] = system: Streptomyces coelicolor; assay: Inhibition of aph8-induced kanamycin phosphorylation in Streptomyces coelicolor cell lysate assessed as [32Pi] incorporation into kanamycin at 10 uM by microplate scintillation counter relative to control; design: scale not given: the % may be the effect or the level left
# [12] = target: T2, Cyclin-dependent kinase 2; assay: Inhibition of human CDK2/Cyc2
# [13] = system: Streptomyces lividans; assay: Inhibition of aph8 positive Streptomyces lividans at 5 uM after 20 hrs by paper disk method; format: functional; details: read-out: IZ
# Method in brief: (§2)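 Test culture was Streptomyces lividans carrying plasmid pSU23 with the aphVIII gene, whose kanamycin-inactivating activity depends on Ser/Thr kinase phosphorylation. Paper disks (7 mm) held kanamycin (5 µg/disk) plus test compound at subtoxic amounts, about half the minimal growth-inhibitory dose. Disks went on plates of log-phase cells at 28 °C for 20 h. Read-out was lysis zone diameter.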
# [14] = system: Streptomyces lividans; assay: Inhibition of aph8 positive Streptomyces lividans at 10 uM after 20 hrs by paper disk method; format: functional; details: read-out: IZ; method in brief: as §2
# [15] = system: Streptomyces lividans; assay: Inhibition of aph8 positive Streptomyces lividans at 25 uM after 20 hrs by paper disk method; format: functional; details: read-out: IZ; method in brief: as §2
# [16] = system: Streptomyces lividans; assay: Inhibition of aph8 positive Streptomyces lividans at 50 uM after 20 hrs by paper disk method; format: functional; details: read-out: IZ; method in brief: as §2
# [17] = system: Streptomyces lividans; assay: Inhibition of aph8 positive Streptomyces lividans at 100 uM after 20 hrs by paper disk method; format: functional; details: read-out: IZ; method in brief: as §2
# [18] = system: Streptomyces coelicolor; assay: Inhibition of aph8 phosphorylation in Streptomyces coelicolor cell lysate assessed as [32Pi] incorporation into aph8 at 500 nM by microplate scintillation counter relative to control; design: scale not given: the % may be the effect or the level left; method in brief: as §1
# [19] = system: Streptomyces coelicolor; assay: Inhibition of Ca(2+)/Calmodulin-dependent aph8 phosphorylation in Streptomyces coelicolor cell lysate assessed as [32Pi] incorporation into aph8 at 500 nM by microplate scintillation counter relative to control; design: scale not given: the % may be the effect or the level left; method in brief: as §1
compound,measurement,setting,value
CNC(=N)SCCCn1c(=O)c2c(c1=O)n1c3ccccc3cc1c1cccc3ccn2c31,IC50,[1],9.7 µM
same,IC50,[2],8.4 µM
same,IC50,[3],6.3 µM
same,IC50,[4],6.2 µM
same,IC50,[5],6.3 µM
same,IC50,[6],7.4 µM
same,IC50,[7],6.7 µM
same,IC50,[8],9.9 µM
same,IC50,[9],3.9 µM
CN1C(=O)C(c2c[nH]c3ccccc23)=C(c2c[nH]c3ccccc23)C1=O,Activity,[10],206%
same,Activity,[11],89%
O=C1C2=C(C(=O)N1CCCSC1=NCCN1)n1ccc3cccc(c31)C1Cc3ccccc3N21 (stereo unspecified),IC50,[3],7.7 µM
CNC(=N)SCCCN1C(=O)C2=C(C1=O)n1ccc3cccc(c31)C1Cc3ccccc3N21 (stereo unspecified),IC50,[2],8 µM
same,IC50,[3],5.3 µM
same,IC50,[4],5.7 µM
same,IC50,[5],5.1 µM
same,IC50,[6],6.7 µM
N=C(N)SCCCN1C(=O)C2=C(C1=O)n1ccc3cccc(c31)C1Cc3ccccc3N21 (stereo unspecified),IC50,[12],4.3 µM
CCN(CC)Cc1cn2c3c(cccc13)C1Cc3ccccc3N1C1=C2C(=O)NC1=O (stereo unspecified),Activity,[11],92%
same,zone of inhibition at 5 µM,[13],0 mm
same,zone of inhibition at 10 µM,[14],0 mm
same,zone of inhibition at 25 µM,[15],7.5 mm
same,zone of inhibition at 50 µM,[16],9 mm
same,zone of inhibition at 100 µM,[17],12 mm
O=C(O)CN(CCOCCOCCN(CC(=O)O)CC(=O)O)CC(=O)O,Activity,[18],94%
CN([C@@H](Cc1ccc(OS(=O)(=O)c2cccc3cnccc23)cc1)C(=O)N1CCN(c2ccccc2)CC1)S(=O)(=O)c1cccc2cnccc12,Activity,[19],113%
